Measurements taken from ChEMBL document CHEMBL1146297, “Synthesis of 2'-paclitaxel methyl 2-glucopyranosyl succinate for specific targeted delivery to cancer cells” (Bioorg Med Chem Lett, 2007).
pIC50: −log10 of the molar value. ≈ marks a conversion by molar mass, not a printed value.

How the values were obtained:
NCI-H226 = experiment: Cytotoxicity against human NCI-H226 cells; type: functional, cell-based
[1] = Solubility in water; type: physicochemical
A498 = experiment: Cytotoxicity against human A498 cells; type: functional, cell-based
[2] = Cytotoxicity against human TW01 cells; type: functional, cell-based
HCT-116 = experiment: Cytotoxicity against human HCT116 cells; type: functional, cell-based
MCF7 [3] = experiment: Cytotoxicity against human MCF7 cells; type: functional, cell-based
Summary of the method: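 Human MCF-7 breast cancer cells were tested in a panel of eight cancer lines plus RPTEC normal renal epithelial cells, with growth inhibition measured across a concentration range. IC50 is the concentration giving 50% inhibition, taken as the mean of at least three independent experiments with SD under 10%.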

[4] = Cytotoxicity against human Hep3B cells; type: functional, cell-based, Hep 3B2
MKN-45 = experiment: Cytotoxicity against human MKN45 cells; type: functional, cell-based
[5] = Cytotoxicity against human MES-SA cells; type: functional, cell-based
RPTEC [6] = experiment: Cytotoxicity against human RPTEC cells; type: cell-based
RPTEC [7] = experiment: Selectivity index, IC50 for MCF7 cells to human RPTEC cells; type: functional
Summary of the method: (§1)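 Selectivity index is the IC50 in the cancer line (MCF-7 or NPC-TW01) divided by the IC50 in normal RPTEC cells. Each IC50 is the mean of at least three independent experiments.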

RPTEC [8] = experiment: Selectivity index, IC50 for TW01 cells to human RPTEC cells; type: functional; summary of the method: as §1
MCF7 [9] = experiment: Cytotoxicity against human MCF7 cells at 25 ng/mL; type: functional
[10] = Stability in human serum for 4 hrs; type: ADME, cell-free; settings: read-out: Stability
Summary of the method: (§2)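 Compound incubated in human serum at 4 µg/mL serum and 37 °C. It was then extracted with dichloromethane, and the remaining intact material was quantified by reverse-phase HPLC on a C18 column. Sampling ran up to 96 h, and stability is expressed as percent remaining.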

[11] = Half life in human serum; type: ADME, cell-free; summary of the method: as §2

SMILES | pIC50 (NCI-H226) | solubility [1] [µg/mL] | pIC50 (A498) | pIC50 [2] | pIC50 (HCT-116) | pIC50 (MCF7 [3]) | pIC50 [4] | pIC50 (MKN-45) | pIC50 [5] | pIC50 (RPTEC [6]) | Ratio IC50 (RPTEC [7]) | Ratio IC50 (RPTEC [8]) | Activity (MCF7 [9]) [%] | remaining at 4 h [10] [%] | half-life [11] [h]
CC(=O)O[C@H]1C(=O)[C@@]2(C)[C@H]([C@H](OC(=O)c3ccccc3)[C@]3(O)C[C@H](OC(=O)[C@H](O)[C@@H](NC(=O)c4ccccc4)c4ccccc4)C(C)=C1C3(C)C)[C@]1(OC(C)=O)CO[C@@H]1C[C@@H]2O [PACLITAXEL] | 8.17 | < 4 | 7.21 | 9.52 | 9.22 | 9.30 | 8.27 | 9.30 | 9.30 | 9.05 | 0.56 | 0.33 |  |  | 
CC(=O)O[C@H]1C(=O)[C@@]2(C)[C@H]([C@H](OC(=O)c3ccccc3)[C@]3(O)C[C@H](OC(=O)[C@H](OC(=O)CCC(=O)O)[C@@H](NC(=O)c4ccccc4)c4ccccc4)C(C)=C1C3(C)C)[C@]1(OC(C)=O)CO[C@@H]1C[C@@H]2O |  |  |  |  |  |  |  |  |  |  |  |  | 50 |  | 
CO[C@H]1O[C@H](CO)[C@@H](O)[C@@H](O)[C@H]1OC(=O)CCC(=O)O[C@@H](C(=O)O[C@H]1C[C@@]2(O)[C@@H](OC(=O)c3ccccc3)[C@@H]3[C@]4(OC(C)=O)CO[C@@H]4C[C@H](O)[C@@]3(C)C(=O)[C@H](OC(C)=O)C(=C1C)C2(C)C)[C@@H](NC(=O)c1ccccc1)c1ccccc1 | 6.94 | 350 (≈ 310 µM) | 6.59 | 8.14 | 7.59 | 9.15 | 7.22 | 7.85 | 8.04 | 5.80 | 0.0004 | 0.0046 |  | 85 | 66
